Measured values: ChEMBL document CHEMBL1141283, “Benzaldehyde derivatives from Sarcodontia crocea” (2007)
≈ marks a conversion by molar mass, not a printed value.

Legend:
Type in all cases: functional
Bacillus subtilis = test: Antibacterial activity against Bacillus subtilis IMI347329 by microdilution method
Method in brief: (§1)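 Broth microdilution with two-fold (×2) dilution series of compounds from 1.56 to 800 µg/mL, four replicates per concentration per test strain; MIC taken as the lowest concentration inhibiting growth. Nystatin (fungi) and chloramphenicol (bacteria) were run as positive controls over the same concentration range.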

Cladosporium herbarum = test: Antifungal activity against Cladosporium herbarum IMI300461 by microdilution method; method in brief: as §1
Eurotium amstelodami = test: Antifungal activity against Eurotium amstelodami FC1021 by microdilution method; settings: Aspergillus amstelodami; method in brief: as §1
Botrytis cinerea = test: Antifungal activity against Botrytis cinerea IMI160282 by microdilution method; method in brief: as §1
Plenodomus lingam = test: Antifungal activity against Leptosphaeria maculans IMI266355 by microdilution method; method in brief: as §1
Pseudomonas syringae = test: Antibacterial activity against Pseudomonas syringae IMI347448 by microdilution method
Method in brief: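 Two-fold broth microdilution MIC, four replicates per concentration per strain, over 1.56 to 800 µg/mL. Chloramphenicol served as the antibacterial positive control across the same concentration range.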

Row | Compound | MIC (Bacillus subtilis) | MIC (Cladosporium herbarum) | MIC (Eurotium amstelodami) | MIC (Botrytis cinerea) | MIC (Plenodomus lingam) | MIC (Pseudomonas syringae)
1 | O=Cc1ccc(C2COC(=O)C2)cc1 (stereo not drawn) | > 800 µg/mL | 400 µg/mL (≈ 2100 µM) | 200 µg/mL (≈ 1050 µM) | 200 µg/mL (≈ 1050 µM) | 400 µg/mL (≈ 2100 µM) | 400 µg/mL (≈ 2100 µM)
2 | O=Cc1ccc(-c2ccoc2)cc1 | 800 µg/mL (≈ 4650 µM) | 200 µg/mL (≈ 1160 µM) | 100 µg/mL (≈ 581 µM) | 200 µg/mL (≈ 1160 µM) | 200 µg/mL (≈ 1160 µM) | 200 µg/mL (≈ 1160 µM)
3 | O=C(N[C@H](CO)[C@H](O)c1ccc([N+](=O)[O-])cc1)C(Cl)Cl [CHLORAMPHENICOL] | 6.25 µg/mL (≈ 19.3 µM) | – | – | – | – | 3.13 µg/mL (≈ 9.69 µM)
4 | NYSTATIN | – | 25 µg/mL | 50 µg/mL | 50 µg/mL | 100 µg/mL | –
